# ChEMBL document CHEMBL1157145, “Cytotoxic activity of proflavine diureas: synthesis, antitumor, evaluation and DNA binding properties of 1',1''-(acridin-3,6-diyl)-3',3''-dialkyldiureas” (Bioorg Med Chem, 2008)
# Active and inactive are the calls of the source. The rule behind the calls is not given here.
# Assays:
# HCT-116 [1] = test: Antiproliferative activity against human HCT116 cells assessed as increase of floating cells in total cell population at 77 uM after 24 hrs; format: functional
# Outline: (§1)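 Cells seeded (8 · 10^5 per 60 mm dish), allowed to settle 24 h at 37 °C, 5% CO2, then treated with a single concentration for 24 or 48 h. Adherent and floating cells counted by Coulter counter. Total cell number given as % of untreated control; floating cells as % of total cell number.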
# HeLa [2] = test: Antiproliferative activity against human HeLa cells assessed as increase of floating cells in total cell population at 5.50 uM after 48 hrs; format: functional; outline: as §1
# HeLa [3] = test: Induction of apoptosis in human HeLa cells at 5.50 uM after 48 hrs; format: functional
# Outline: (§2)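 After 24 or 48 h of drug exposure, all cells were collected, combining trypsinised adherent cells with floating cells from the medium. Cells (1 × 10^6) were fixed in cold 70% ethanol overnight at −20 °C and stained with DAPI (10 µg/mL) for 30 min in the dark at RT. Under fluorescence microscopy, 300 cells per sample were scored, with condensed or fragmented nuclei counted as apoptotic.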
# HeLa [4] = test: Cytotoxicity against human HeLa cells after 72 hrs by MTT assay; format: functional, cell-based
# HeLa [5] = test: Antiproliferative activity against human HeLa cells assessed as increase of floating cells in total cell population at 5.50 uM after 24 hrs; format: functional; outline: as §1
# HeLa [6] = test: Antiproliferative activity against human HeLa cells assessed as decrease in total cell population at 5.50 uM after 24 hrs; format: functional; parameters: scale not given: the % may be the effect or the level left; outline: as §1
# HCT-116 [7] = test: Antiproliferative activity against human HCT116 cells assessed as decrease in total cell population at 77 uM after 24 hrs; format: functional; parameters: scale not given: the % may be the effect or the level left; outline: as §1
# HeLa [8] = test: Cell cycle arrest in human HeLa cells assessed as accumulation at G0/G1 phase at 5.50 uM after 48 hrs; format: functional
# Outline: (§3)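 Cells seeded at 8 · 10^5 per 60 mm dish, allowed to settle 24 h (37 °C, 5% CO2), then exposed to the drug for 24 or 48 h. Adherent plus floating cells (5 · 10^5) were fixed in cold 70% ethanol at −20 °C overnight, treated with RNase A (100 µg/mL) and stained with propidium iodide (20 µg/mL) in Vindelov's solution for 30 min at RT. Flow cytometry used 488 nm excitation, FL-2 at 585 ± 21 nm, and histograms were modelled for G0/G1, S and G2/M fractions.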
# HeLa [9] = test: Cell cycle arrest in human HeLa cells assessed as accumulation at G0/G1 phase at 5.50 uM after 24 hrs; format: functional; outline: as §3
# HCT-116 [10] = test: Cell cycle arrest in human HCT116 cells assessed as accumulation at S phase at 77 uM after 24 hrs; format: functional; outline: as §3
# HCT-116 [11] = test: Induction of DNA fragmentation in human HCT116 cells after 24 hrs; format: functional, cell-based
# Outline: (§4)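 HCT-116 cells were treated for 24 or 48 h. Adherent and floating cells (5 × 10^5) were pooled, fixed in cold 70% ethanol and held overnight at −20 °C. Samples were treated with RNase A (100 µg/mL) and stained with propidium iodide (20 µg/mL) in Vindelov's solution for 30 min at RT. Flow cytometry used 488 nm excitation with emission at 585 nm. Subdiploid (subG0/G1) particles were scored on a logarithmic scale, with debris gated out on FSC × SSC.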
# HeLa [12] = test: Cytotoxicity against human HeLa cells after 48 hrs by MTT assay; format: functional, cell-based
# HeLa [13] = test: Cell cycle arrest in human HeLa cells assessed as accumulation at S phase at 5.50 uM after 48 hrs; format: functional; outline: as §3
# HeLa [14] = test: Cell cycle arrest in human HeLa cells assessed as accumulation at G2/M phase at 5.50 uM after 24 hrs; format: functional; outline: as §3
# HCT-116 [15] = test: Cell cycle arrest in human HCT116 cells assessed as accumulation at G2/M phase at 77 uM after 48 hrs; format: functional; outline: as §3
# HCT-116 [16] = test: Cytotoxicity against human HCT116 cells after 48 hrs by MTT assay; format: functional, cell-based; conditions: HCT-116, 48 h
# HCT-116 [17] = test: Induction of apoptosis in human HCT116 cells at 77 uM after 48 hrs; format: functional; outline: as §2
# HCT-116 [18] = test: Cell cycle arrest in human HCT116 cells assessed as accumulation at G2/M phase at 77 uM after 24 hrs; format: functional; outline: as §3
# HCT-116 [19] = test: Antiproliferative activity against human HCT116 cells assessed as increase of floating cells in total cell population at 77 uM after 48 hrs; format: functional; outline: as §1
# HCT-116 [20] = test: Cell cycle arrest in human HCT116 cells assessed as accumulation at S phase at 77 uM after 48 hrs; format: functional; outline: as §3
# HeLa [21] = test: Cell cycle arrest in human HeLa cells assessed as accumulation at S phase at 5.50 uM after 24 hrs; format: functional; outline: as §3
# HeLa [22] = test: Cell cycle arrest in human HeLa cells assessed as accumulation at G2/M phase at 5.50 uM after 48 hrs; format: functional; outline: as §3
# HCT-116 [23] = test: Cell cycle arrest in human HCT116 cells assessed as accumulation at G0/G1 phase at 77 uM after 48 hrs; format: functional; outline: as §3
# HCT-116 [24] = test: Cell cycle arrest in human HCT116 cells assessed as accumulation at G0/G1 phase at 77 uM after 24 hrs; format: functional
# Outline: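 Adherent plus floating cells (5 · 10^5) collected 24 or 48 h after treatment, fixed in cold 70% ethanol at −20 °C overnight, washed in PBS. RNase A (100 µg/mL) and propidium iodide (20 µg/mL) in Vindelov's solution, 30 min at RT. Flow cytometry with 488 nm excitation, emission 585 ± 21 nm; % cells per cycle phase from DNA content histograms.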
# HCT-116 [25] = test: Antiproliferative activity against human HCT116 cells assessed as decrease in total cell population at 77 uM after 48 hrs; format: functional; parameters: scale not given: the % may be the effect or the level left; outline: as §1
# HeLa [26] = test: Antiproliferative activity against human HeLa cells assessed as decrease in total cell population at 5.50 uM after 48 hrs; format: functional; parameters: scale not given: the % may be the effect or the level left; outline: as §1
# HCT-116 [27] = test: Induction of apoptosis in human HCT116 cells at 77 uM after 24 hrs; format: functional; outline: as §2
# HCT-116 [28] = test: Cytotoxicity against human HCT116 cells after 72 hrs by MTT assay; format: functional, cell-based; conditions: Homo sapiens, HCT-116, 72 h
# DNA [29] = test: Binding affinity to calf thymus DNA at 4 uM by fluorescence spectrophotometric titration; format: nucleic-acid assay; conditions: Bos taurus
# Outline: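 ctDNA sonicated in TE buffer, concentration taken from A260 and given in base pairs. Compound (4 µM) in 0.01 M Tris, pH 7.4, 25 °C titrated with ctDNA (0–55 µM bp) until spectra stopped changing. Excitation 424 nm, slit widths 10 nm; binding constant derived from the change in emission.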
# DNA [30] = test: Binding affinity to calf thymus DNA at 50 uM by circular dichroism spectrophotometric titration; format: nucleic-acid assay; conditions: Bos taurus
# HCT-116 [31] = test: Induction of DNA fragmentation in human HCT116 cells after 48 hrs; format: functional, cell-based; outline: as §4
structure (smiles),measurement,setting,value
CCCCNC(=O)Nc1ccc2cc3ccc(NC(=O)NCCCC)cc3nc2c1.Cl,Activity,HCT-116 [1],51.08%
same,Activity,HeLa [2],3.93%
same,Activity,HeLa [3],0.44%
same,IC50,HeLa [4],11.5 µM
same,Activity,HeLa [5],4.03%
same,Activity,HeLa [6],92.75%
same,Activity,HCT-116 [7],47.4%
same,Activity,HeLa [8],74.91%
same,Activity,HeLa [9],61.17%
same,Activity,HCT-116 [10],22.52%
same,Activity,HCT-116 [11],Active
same,IC50,HeLa [12],5.41 µM
same,Activity,HeLa [13],15.5%
same,Activity,HeLa [14],13.88%
same,Activity,HCT-116 [15],28.85%
same,IC50,HCT-116 [16],77 µM
same,Activity,HCT-116 [17],3.89%
same,Activity,HCT-116 [18],37.51%
same,Activity,HCT-116 [19],33.41%
same,Activity,HCT-116 [20],27.24%
same,Activity,HeLa [21],24.95%
same,Activity,HeLa [22],9.6%
same,Activity,HCT-116 [23],43.91%
same,Activity,HCT-116 [24],39.97%
same,Activity,HCT-116 [25],27.58%
same,Activity,HeLa [26],96.5%
same,Activity,HCT-116 [27],9.67%
same,IC50,HCT-116 [28],43.9 µM
same,K,DNA [29],2.4 ×10⁵ /M
same,Activity,DNA [30],Active
same,Activity,HCT-116 [31],Active
